{"data": "Published values of several laboratories", "cell line": "HL-60", "effect on": "cell growth or viability", "note": "Each line is one published result; the experiments were not run side by side."}
{"SMILES": "O=C(NO)c1ccc(Cn2cnc3c(Nc4ccc(Cl)cc4)ncnc32)cc1", "technique": "MTT", "time": "72 h", "IC50 [µM]": 0.62}
{"SMILES": "O=C(CSc1nc2ccccc2s1)N/N=C/c1ccc(OCC(=O)Nc2ccc(Br)cc2)cc1", "technique": "MTS", "time": "72 h", "IC50 [µM]": "> 100"}
{"SMILES": "Nc1ccccc1NC(=O)c1ccc(Cn2cnc3c(Nc4ccc(Br)cc4F)ncnc32)cc1", "technique": "MTT", "time": "72 h", "IC50 [µM]": 0.99}
{"SMILES": "FC(F)(F)c1cc(OCc2cc(-c3ccccc3)no2)c2ccccc2n1", "technique": "MTS", "time": "72 h", "IC50 [µM]": "> 100"}
{"SMILES": "O=C(CSc1nc2ccccc2s1)N/N=C/c1ccc(OCC(=O)Nc2cccc(Br)c2)cc1", "technique": "MTS", "time": "72 h", "IC50 [µM]": "> 100"}
{"SMILES": "CN1CCc2c(c3ccccc3n2Cc2ccc(C(=O)NO)cc2)C1", "technique": "CCK-8", "time": "48 h", "IC50 [µM]": 8.87}
{"SMILES": "COc1cc([C@@H]2c3cc4c(cc3[C@@H](O[C@@H]3O[C@@H]5CO[C@@H](C)O[C@H]5[C@H](O)[C@H]3O)[C@H]3COC(=O)[C@H]23)OCO4)cc(OC)c1O", "technique": "XTT", "time": "75 h", "IC50 [µM]": 1.22}
{"SMILES": "FC(F)(F)c1ccc(-c2cc(CNc3cccc4cccnc34)on2)cc1", "technique": "MTS", "time": "72 h", "IC50 [µM]": "> 100"}
{"SMILES": "Nc1cccc2c1C(=O)N(C1CCC(=O)NC1=O)C2=O (stereo not drawn)", "technique": "CCK-8", "time": "7 days", "IC50 [µM]": "> 10"}
{"SMILES": "c1ccc(-c2cc(CNc3cccc4cccnc34)on2)nc1", "technique": "MTS", "time": "72 h", "IC50 [µM]": 64.8}
{"SMILES": "O=C(NO)c1ccc(Cn2cnc3c(Nc4ccc(Br)cc4F)ncnc32)cc1", "technique": "MTT", "time": "72 h", "IC50 [µM]": 5.98}
{"SMILES": "O=C(CSc1nc2ccccc2s1)N/N=C/c1ccc(OCC(=O)Nc2ccc([N+](=O)[O-])cc2)cc1", "technique": "MTS", "time": "72 h", "IC50 [µM]": 16.1}
